In assay [1] the target is T1, Mitogen-activated protein kinase 14 (Homo sapiens, UniProt Q16539). Nature of the assay: Inhibition of LPS-stimulated TNFalpha production in human THP1 cells. The assay is classed as functional, cell-based, THP-1. Summed up: (§1)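 THP-1 human monocytic cells, in duplicate cultures, were preincubated with or without inhibitor for 15 min. TNF-α release was then stimulated with LPS at 1 µg/ml final. Secreted TNF-α was quantified by ELISA 4 h after stimulation. Cell viability after the 4 h incubation was assessed by MTS assay.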
T1 sequence (Q16539 whole entry): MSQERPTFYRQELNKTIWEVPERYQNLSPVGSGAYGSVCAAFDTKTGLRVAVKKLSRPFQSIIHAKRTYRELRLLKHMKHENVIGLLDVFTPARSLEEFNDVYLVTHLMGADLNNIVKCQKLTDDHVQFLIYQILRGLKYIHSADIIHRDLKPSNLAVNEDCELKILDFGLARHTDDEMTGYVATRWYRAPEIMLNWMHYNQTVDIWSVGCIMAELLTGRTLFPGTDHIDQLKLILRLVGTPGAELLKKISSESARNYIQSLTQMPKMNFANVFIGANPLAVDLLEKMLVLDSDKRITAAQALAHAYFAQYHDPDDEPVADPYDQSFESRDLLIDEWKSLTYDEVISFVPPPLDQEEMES

In assay [2] the target is T1, Mitogen-activated protein kinase 14. Nature of the assay: Inhibition of LPS-stimulated TNFalpha production in human THP1 cells at 1 uM. It is filed as functional, cell-based. The conditions noted are these: THP-1. The essentials: as §1

SMILES strings stand for the structures.

The values that follow come from ChEMBL document CHEMBL1138889, “Development of N-2,4-pyrimidine-N-phenyl-N'-phenyl ureas as inhibitors of tumor necrosis factor alpha (TNF-alpha) synthesis. Part 1” (Bioorg Med Chem Lett, 2006).

As to `C[C@H](Nc1nccc(N(C(=O)Nc2ccccc2Cl)c2ccc(F)cc2)n1)c1ccccc1` (stereo in doubt; 5i), the half-inhibitory concentration (IC50) in assay [1] is greater than 5000 nM. The same measure, in the same setting: the value for `COC[C@H](C)Nc1nccc(N(C)C(=O)Nc2ccccc2C)n1` was greater than 5000 nM. The compound `CCOC(=O)N1CCC(Nc2nccc(N(C(=O)Nc3ccccc3Cl)c3ccc(F)cc3)n2)CC1` returned an IC50 in assay [1] of 3610 nM. The same measure, in the same setting: the figure for `CN1CCN(c2nccc(N(C(=O)Nc3ccccc3Cl)c3ccc(F)cc3)n2)CC1` is greater than 5000 nM; for `COCC(C)Nc1nccc(N(N)C(=O)Nc2ccccc2Cl)n1` (single isomer, unassigned) it is greater than 5000 nM; for `C[C@H](Nc1nccc(N(C(=O)Nc2ccccc2Cl)c2ccc(F)cc2)n1)c1ccccc1` (stereo in doubt; 5h) it is 843 nM. The same measure, in the same setting: the value for `COc1ccc(N(C(=O)Nc2ccccc2Cl)c2ccnc(N[C@@H](C)C(C)(C)O)n2)cc1` was 92 nM.

In assay [1], `COC[C@H](C)Nc1nccc(N(C(=O)Nc2ccccc2F)c2ccc(F)cc2)n1` registered a half-inhibitory concentration (IC50) of 2880 nM. `C[C@H](Nc1nccc(N(C(=O)Nc2c(Cl)cccc2Cl)c2ccc(F)cc2)n1)C(C)(C)O` displayed an inhibition in assay [2] of 63%. As to `COC[C@H](C)Nc1nccc(N(C(=O)Nc2ccccc2Cl)c2ccc(F)cc2)n1`, the half-maximal inhibitory concentration (IC50) in assay [1] was 3100 nM. Same read-out and setting: the figure for `COC[C@H](C)Nc1nccc(N(C(=O)Nc2ccc(C(F)(F)F)cc2)c2ccc(F)cc2)n1` is greater than 5000 nM. The same measure, in the same setting: the value for `COc1ccc(N(C(=O)Nc2ccccc2C)c2ccnc(N[C@@H](C)C(C)(C)O)n2)cc1` was 135 nM; that for `COC[C@H](C)Nc1nccc(N(C(=O)Nc2ccccc2C)c2ccccc2)n1` was 1000 nM; that for `O=C(Nc1ccccc1Cl)N(c1ccc(F)cc1)c1ccnc(N2CCOCC2)n1` was greater than 5000 nM. Same read-out and setting: the figure for `C[C@H](Nc1nccc(N(C(=O)Nc2ccccc2Cl)c2ccc(F)cc2)n1)C(C)(C)O` is 122 nM; for `Cc1ccccc1NC(=O)N(c1ccc(N(C)C)cc1)c1ccnc(N[C@@H](C)c2ccccc2)n1` it is greater than 5000 nM; for `C[C@H](Nc1nccc(N(C(=O)Nc2ccccc2Cl)c2ccccc2)n1)C(C)(C)O` it is 718 nM. Compound `COC[C@H](C)Nc1nccc(N(C(=O)Nc2ccccc2Cl)c2ccc(N(C)C)cc2)n1` showed a 50% inhibitory concentration (IC50) in assay [1] greater than 5000 nM.

Take `Cc1ccccc1NC(=O)N(c1ccc(F)cc1)c1ccnc(N[C@@H](C)C(C)(C)O)n1`: the half-inhibitory concentration (IC50) in assay [1] stood at 176 nM. Still for that read-out and setting: the value for `O=C(Nc1ccccc1Cl)N(c1ccc(F)cc1)c1ccnc(NC2CCOCC2)n1` was 539 nM.

Consider `COC[C@H](C)Nc1nccc(N(C(=O)Nc2ccccc2C)c2ccc(F)cc2)n1`, for which, in assay [1], the IC50 was determined as 3650 nM. The same measure, in the same setting: the value for `CCCS(=O)(=O)N1CCC(Nc2nccc(N(C(=O)Nc3ccccc3Cl)c3ccc(F)cc3)n2)CC1` was 1420 nM; that for `C[C@H](Nc1nccc(N(C(=O)Nc2ccccc2Cl)c2cccc(F)c2)n1)c1ccccc1` was 6160 nM.
